# Experimental data collected from several papers.
# Lines come from different studies, so protocols differ. pEC50, pIC50: −log10 of the molar value.
# Cell line: SK-OV-3
SMILES,assay,setting,measurement,result
COc1ccc(-c2ccc(-c3ccc(C(=N)N)nc3)s2)cc1Cl,"cell growth or viability, SRB",,GI50,1.75 µM
COc1cccc2c1C(=O)c1c(O)c3c(c(O)c1C2=O)C[C@@](O)(C(=O)CO)C[C@@H]3O[C@H]1C[C@H](N)[C@H](O)[C@H](C)O1,"cell growth or viability, SRB",,pIC50,4.59
CCN1CCN(Cc2ccc(Nc3ncc(F)c(-c4cc(F)c5nc(C)n(C(C)C)c5c4)n3)nc2)CC1,"cell growth or viability, CCK-8",,pIC50,5.79
COc1cc(CNC(=O)CCCC/C=C/C(C)C)ccc1O,"cell growth or viability, SRB",,pIC50,4.66
S=C([S][Au-][P+](CCCCCC[P+]([Au-][S]C(=S)n1cccn1)(c1ccccc1)c1ccccc1)(c1ccccc1)c1ccccc1)n1cccn1,cell growth or viability,,GI50,2.06 µM
CC(=O)OC[C@H]1O[C@@H]([S-])[C@H](OC(C)=O)[C@@H](OC(C)=O)[C@@H]1OC(C)=O.CCP(CC)CC.[Au+],"cell growth or viability, resazurin",,pIC50,5.57
C[C@]12CC[C@@H]3c4ccc(O)cc4CC[C@H]3[C@@H]1CC[C@@H]2O,"cell growth or viability, ATP luminescence",72 h,pEC50,4.74
COc1ccc(C(=O)/C=C/c2ccc3ccccc3c2)cc1S(N)(=O)=O,"cell growth or viability, SRB",48 h,GI50,4.9 µM
NC(=O)c1cccc2cn(-c3ccc([C@@H]4CCCNC4)cc3)nc12,colony formation,,pIC50,5.27
COc1ccc(C(=O)/C=C/c2ccc(Cl)c(Cl)c2)cc1S(N)(=O)=O,"cell growth or viability, SRB",48 h,GI50,5.5 µM
CC/C(=C(\c1ccccc1)c1ccc(OCCN(C)C)cc1)c1ccccc1,"cell growth or viability, ATP luminescence",72 h,EC90,17.4 µM
OCc1ccc2c(c1C#Cc1ccc(O)cc1)C(c1ccc(O)cc1)(c1ccc(O)cc1)c1cc(O)ccc1-2,"cell growth or viability, MTT",48 h,pIC50,< 4.30
COc1ccc(C(=O)/C=C/c2cccc(Br)c2)cc1S(N)(=O)=O,"cell growth or viability, SRB",48 h,GI50,4.1 µM
O=c1[nH]cc(F)c(=O)[nH]1,"cell growth or viability, MTT",48 h,pIC50,4.43
COc1ccc(C(=O)/C=C/c2cccnc2)cc1S(N)(=O)=O,"cell growth or viability, SRB",48 h,GI50,16.6 µM
CC(C)C[C@H](NC(=O)[C@H](Cc1ccccc1)NC(=O)c1cnccn1)B(O)O,"cell growth or viability, ATP luminescence",,pIC50,7.60
COc1ccc(C(=O)/C=C/c2ccccc2Br)cc1S(N)(=O)=O,"cell growth or viability, SRB",48 h,GI50,12.9 µM
COc1ccc(-c2ccc(-c3ccc(C(=N)N)nc3)s2)cc1,"cell growth or viability, SRB",,GI50,1.7 µM
